Assays:
[1] = target: T1, Tyrosine-protein kinase ITK/TSK (Homo sapiens) (UniProt Q08881); experiment: Inhibition of human recombinant ITK at 500 nM in presence of ATP by radiometric assay relative to control
T1 sequence (whole entry): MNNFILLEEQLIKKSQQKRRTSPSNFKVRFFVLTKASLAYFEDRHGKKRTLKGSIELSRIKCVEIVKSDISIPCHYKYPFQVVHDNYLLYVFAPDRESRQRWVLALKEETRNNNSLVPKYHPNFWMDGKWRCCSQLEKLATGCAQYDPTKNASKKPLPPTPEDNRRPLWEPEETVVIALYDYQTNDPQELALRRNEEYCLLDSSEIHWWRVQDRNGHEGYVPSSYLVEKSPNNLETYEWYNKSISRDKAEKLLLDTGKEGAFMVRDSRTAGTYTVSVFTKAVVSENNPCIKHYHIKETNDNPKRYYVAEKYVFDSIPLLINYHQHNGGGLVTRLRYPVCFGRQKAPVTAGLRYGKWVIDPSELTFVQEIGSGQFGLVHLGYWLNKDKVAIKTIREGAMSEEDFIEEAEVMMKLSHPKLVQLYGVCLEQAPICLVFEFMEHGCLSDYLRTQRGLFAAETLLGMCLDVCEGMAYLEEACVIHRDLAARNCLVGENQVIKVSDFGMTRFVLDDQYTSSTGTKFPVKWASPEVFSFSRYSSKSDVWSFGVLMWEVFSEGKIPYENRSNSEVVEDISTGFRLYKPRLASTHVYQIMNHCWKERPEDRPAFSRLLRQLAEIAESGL

[2] = target: Homeodomain-interacting protein kinase 3 (Homo sapiens) (UniProt Q9H422); experiment: Inhibition of human recombinant HIPK3 at 500 nM related to control ULK1
[3] = target: T2, Eukaryotic elongation factor 2 kinase (Homo sapiens) (UniProt O00418); experiment: Inhibition of human recombinant eEF2K at 500 nM related to control ULK1
T2 sequence (whole entry): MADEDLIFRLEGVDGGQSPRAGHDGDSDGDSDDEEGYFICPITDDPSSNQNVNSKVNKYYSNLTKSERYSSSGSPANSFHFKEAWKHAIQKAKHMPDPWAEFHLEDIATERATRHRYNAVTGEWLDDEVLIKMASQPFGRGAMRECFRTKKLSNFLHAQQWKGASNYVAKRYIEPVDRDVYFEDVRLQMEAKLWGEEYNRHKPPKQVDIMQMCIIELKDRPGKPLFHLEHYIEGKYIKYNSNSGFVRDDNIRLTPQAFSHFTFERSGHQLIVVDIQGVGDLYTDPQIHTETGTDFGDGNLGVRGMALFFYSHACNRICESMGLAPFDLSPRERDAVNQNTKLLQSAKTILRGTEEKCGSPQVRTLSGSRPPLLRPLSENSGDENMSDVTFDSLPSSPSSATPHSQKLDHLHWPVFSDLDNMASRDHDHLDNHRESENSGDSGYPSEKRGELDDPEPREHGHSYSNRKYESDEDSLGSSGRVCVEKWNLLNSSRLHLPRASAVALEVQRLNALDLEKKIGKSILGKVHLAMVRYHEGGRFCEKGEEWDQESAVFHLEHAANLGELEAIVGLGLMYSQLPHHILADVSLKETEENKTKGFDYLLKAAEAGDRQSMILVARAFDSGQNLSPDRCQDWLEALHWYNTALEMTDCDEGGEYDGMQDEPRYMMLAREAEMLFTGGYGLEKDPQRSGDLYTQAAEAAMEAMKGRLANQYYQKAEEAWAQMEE

[4] = target: T3, Serine/threonine-protein kinase TBK1 (Homo sapiens) (UniProt Q9UHD2); experiment: Inhibition of human recombinant TBK1 at 500 nM in presence of ATP by radiometric assay relative to control
T3 sequence (whole entry): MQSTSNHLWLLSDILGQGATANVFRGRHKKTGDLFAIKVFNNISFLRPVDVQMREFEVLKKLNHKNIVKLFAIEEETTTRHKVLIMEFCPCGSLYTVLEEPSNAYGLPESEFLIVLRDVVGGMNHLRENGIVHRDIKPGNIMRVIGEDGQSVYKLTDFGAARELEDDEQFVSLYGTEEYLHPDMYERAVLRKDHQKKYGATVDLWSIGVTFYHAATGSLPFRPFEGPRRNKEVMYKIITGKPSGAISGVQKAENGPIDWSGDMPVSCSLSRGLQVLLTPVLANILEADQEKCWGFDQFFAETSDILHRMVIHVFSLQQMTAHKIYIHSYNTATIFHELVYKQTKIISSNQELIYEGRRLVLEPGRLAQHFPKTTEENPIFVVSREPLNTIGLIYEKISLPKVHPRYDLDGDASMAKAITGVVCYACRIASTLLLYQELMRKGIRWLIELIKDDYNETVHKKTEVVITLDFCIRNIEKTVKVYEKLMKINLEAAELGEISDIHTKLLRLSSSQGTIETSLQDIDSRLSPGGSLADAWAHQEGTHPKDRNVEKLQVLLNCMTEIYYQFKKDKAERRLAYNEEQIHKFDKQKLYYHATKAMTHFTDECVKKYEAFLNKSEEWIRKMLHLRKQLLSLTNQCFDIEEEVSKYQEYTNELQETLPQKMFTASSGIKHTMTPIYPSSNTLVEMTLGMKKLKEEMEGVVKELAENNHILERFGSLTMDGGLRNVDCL

[5] = target: Serine/threonine-protein kinase Nek4 (Homo sapiens) (UniProt P51957); experiment: Inhibition of human recombinant NEK4 at 15 nM related to control ULK1
[6] = target: Serine/threonine-protein kinase PAK 1 (Homo sapiens) (UniProt Q13153); experiment: Inhibition of human recombinant PAK1 at 40 nM related to control ULK1
[7] = target: Interferon-induced, double-stranded RNA-activated protein kinase (Homo sapiens) (UniProt P19525); experiment: Inhibition of human recombinant PKR at 40 nM in presence of ATP by radiometric assay relative to control
[8] = target: Serine-protein kinase ATM (Homo sapiens) (UniProt Q13315); experiment: Inhibition of human recombinant ATM at 40 nM in presence of ATP by radiometric assay relative to control
Outline: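 Panel of 327 recombinant human kinases, each assayed in vitro by radiometric activity assay in duplicate at a single inhibitor concentration per compound, chosen with reference to its ULK1 inhibition. Activity remaining was expressed as percent of vehicle control, and percent inhibition was calculated as 100 minus percent activity remaining.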

[9] = target: Serine/threonine-protein kinase PAK 6 (Homo sapiens) (UniProt Q9NQU5); experiment: Inhibition of human recombinant PAK6 at 40 nM related to control ULK1
[10] = target: cAMP-dependent protein kinase catalytic subunit beta (Homo sapiens) (UniProt P22694); experiment: Inhibition of human recombinant PKACbeta at 40 nM in presence of ATP by radiometric assay relative to control

Sequence of Homeodomain-interacting protein kinase 3 (Homo sapiens) (Q9H422 whole entry, looked up): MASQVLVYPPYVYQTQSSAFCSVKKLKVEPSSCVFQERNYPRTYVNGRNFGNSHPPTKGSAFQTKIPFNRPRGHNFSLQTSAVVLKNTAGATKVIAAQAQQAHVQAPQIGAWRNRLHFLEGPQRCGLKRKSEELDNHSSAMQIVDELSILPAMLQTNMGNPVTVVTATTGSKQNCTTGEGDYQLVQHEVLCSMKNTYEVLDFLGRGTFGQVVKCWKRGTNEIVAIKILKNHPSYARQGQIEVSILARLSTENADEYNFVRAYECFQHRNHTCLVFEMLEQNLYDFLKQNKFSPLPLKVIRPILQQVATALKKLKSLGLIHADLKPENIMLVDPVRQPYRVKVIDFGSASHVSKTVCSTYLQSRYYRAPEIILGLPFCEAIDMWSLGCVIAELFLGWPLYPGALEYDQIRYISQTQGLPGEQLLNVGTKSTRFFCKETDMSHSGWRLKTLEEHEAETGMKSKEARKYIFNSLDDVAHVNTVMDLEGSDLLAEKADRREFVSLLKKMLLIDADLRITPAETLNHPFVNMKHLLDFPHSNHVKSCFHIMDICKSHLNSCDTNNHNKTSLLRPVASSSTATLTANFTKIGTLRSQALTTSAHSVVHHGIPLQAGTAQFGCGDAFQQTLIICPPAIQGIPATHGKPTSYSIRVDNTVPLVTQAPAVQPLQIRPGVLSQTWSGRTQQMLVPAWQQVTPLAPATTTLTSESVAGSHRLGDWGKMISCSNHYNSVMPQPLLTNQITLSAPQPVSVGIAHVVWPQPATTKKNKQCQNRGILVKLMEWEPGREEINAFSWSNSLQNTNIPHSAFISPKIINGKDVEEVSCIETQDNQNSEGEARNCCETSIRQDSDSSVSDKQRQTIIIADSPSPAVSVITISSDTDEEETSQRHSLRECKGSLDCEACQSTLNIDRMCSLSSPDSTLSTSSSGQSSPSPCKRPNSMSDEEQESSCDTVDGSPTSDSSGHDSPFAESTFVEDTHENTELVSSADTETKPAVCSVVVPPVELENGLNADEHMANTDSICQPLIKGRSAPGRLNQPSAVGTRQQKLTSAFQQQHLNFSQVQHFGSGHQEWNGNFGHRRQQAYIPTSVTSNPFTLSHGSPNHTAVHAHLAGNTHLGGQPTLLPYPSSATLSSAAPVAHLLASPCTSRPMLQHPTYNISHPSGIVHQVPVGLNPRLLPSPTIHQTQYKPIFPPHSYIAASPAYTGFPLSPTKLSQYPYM
Sequence of Serine/threonine-protein kinase PAK 6 (Homo sapiens) (Q9NQU5 whole entry, looked up): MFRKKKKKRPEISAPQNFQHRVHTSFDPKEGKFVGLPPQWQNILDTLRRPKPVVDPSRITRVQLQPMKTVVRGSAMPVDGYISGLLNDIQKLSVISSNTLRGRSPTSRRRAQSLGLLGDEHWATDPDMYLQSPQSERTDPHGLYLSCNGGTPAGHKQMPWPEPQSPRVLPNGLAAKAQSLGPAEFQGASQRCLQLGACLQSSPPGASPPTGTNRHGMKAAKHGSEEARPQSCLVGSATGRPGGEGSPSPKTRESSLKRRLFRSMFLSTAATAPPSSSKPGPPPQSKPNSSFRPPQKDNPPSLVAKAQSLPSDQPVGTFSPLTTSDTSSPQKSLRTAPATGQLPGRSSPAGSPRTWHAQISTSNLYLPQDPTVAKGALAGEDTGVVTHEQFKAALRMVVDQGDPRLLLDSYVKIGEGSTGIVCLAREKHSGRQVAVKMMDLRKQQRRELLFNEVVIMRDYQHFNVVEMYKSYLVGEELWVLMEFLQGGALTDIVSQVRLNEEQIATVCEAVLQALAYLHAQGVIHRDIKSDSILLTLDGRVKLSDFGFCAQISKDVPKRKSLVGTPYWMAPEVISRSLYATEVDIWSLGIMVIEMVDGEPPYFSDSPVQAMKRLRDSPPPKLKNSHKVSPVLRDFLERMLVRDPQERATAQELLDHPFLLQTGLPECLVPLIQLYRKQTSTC
Sequence of Serine-protein kinase ATM (Homo sapiens) (Q13315 whole entry): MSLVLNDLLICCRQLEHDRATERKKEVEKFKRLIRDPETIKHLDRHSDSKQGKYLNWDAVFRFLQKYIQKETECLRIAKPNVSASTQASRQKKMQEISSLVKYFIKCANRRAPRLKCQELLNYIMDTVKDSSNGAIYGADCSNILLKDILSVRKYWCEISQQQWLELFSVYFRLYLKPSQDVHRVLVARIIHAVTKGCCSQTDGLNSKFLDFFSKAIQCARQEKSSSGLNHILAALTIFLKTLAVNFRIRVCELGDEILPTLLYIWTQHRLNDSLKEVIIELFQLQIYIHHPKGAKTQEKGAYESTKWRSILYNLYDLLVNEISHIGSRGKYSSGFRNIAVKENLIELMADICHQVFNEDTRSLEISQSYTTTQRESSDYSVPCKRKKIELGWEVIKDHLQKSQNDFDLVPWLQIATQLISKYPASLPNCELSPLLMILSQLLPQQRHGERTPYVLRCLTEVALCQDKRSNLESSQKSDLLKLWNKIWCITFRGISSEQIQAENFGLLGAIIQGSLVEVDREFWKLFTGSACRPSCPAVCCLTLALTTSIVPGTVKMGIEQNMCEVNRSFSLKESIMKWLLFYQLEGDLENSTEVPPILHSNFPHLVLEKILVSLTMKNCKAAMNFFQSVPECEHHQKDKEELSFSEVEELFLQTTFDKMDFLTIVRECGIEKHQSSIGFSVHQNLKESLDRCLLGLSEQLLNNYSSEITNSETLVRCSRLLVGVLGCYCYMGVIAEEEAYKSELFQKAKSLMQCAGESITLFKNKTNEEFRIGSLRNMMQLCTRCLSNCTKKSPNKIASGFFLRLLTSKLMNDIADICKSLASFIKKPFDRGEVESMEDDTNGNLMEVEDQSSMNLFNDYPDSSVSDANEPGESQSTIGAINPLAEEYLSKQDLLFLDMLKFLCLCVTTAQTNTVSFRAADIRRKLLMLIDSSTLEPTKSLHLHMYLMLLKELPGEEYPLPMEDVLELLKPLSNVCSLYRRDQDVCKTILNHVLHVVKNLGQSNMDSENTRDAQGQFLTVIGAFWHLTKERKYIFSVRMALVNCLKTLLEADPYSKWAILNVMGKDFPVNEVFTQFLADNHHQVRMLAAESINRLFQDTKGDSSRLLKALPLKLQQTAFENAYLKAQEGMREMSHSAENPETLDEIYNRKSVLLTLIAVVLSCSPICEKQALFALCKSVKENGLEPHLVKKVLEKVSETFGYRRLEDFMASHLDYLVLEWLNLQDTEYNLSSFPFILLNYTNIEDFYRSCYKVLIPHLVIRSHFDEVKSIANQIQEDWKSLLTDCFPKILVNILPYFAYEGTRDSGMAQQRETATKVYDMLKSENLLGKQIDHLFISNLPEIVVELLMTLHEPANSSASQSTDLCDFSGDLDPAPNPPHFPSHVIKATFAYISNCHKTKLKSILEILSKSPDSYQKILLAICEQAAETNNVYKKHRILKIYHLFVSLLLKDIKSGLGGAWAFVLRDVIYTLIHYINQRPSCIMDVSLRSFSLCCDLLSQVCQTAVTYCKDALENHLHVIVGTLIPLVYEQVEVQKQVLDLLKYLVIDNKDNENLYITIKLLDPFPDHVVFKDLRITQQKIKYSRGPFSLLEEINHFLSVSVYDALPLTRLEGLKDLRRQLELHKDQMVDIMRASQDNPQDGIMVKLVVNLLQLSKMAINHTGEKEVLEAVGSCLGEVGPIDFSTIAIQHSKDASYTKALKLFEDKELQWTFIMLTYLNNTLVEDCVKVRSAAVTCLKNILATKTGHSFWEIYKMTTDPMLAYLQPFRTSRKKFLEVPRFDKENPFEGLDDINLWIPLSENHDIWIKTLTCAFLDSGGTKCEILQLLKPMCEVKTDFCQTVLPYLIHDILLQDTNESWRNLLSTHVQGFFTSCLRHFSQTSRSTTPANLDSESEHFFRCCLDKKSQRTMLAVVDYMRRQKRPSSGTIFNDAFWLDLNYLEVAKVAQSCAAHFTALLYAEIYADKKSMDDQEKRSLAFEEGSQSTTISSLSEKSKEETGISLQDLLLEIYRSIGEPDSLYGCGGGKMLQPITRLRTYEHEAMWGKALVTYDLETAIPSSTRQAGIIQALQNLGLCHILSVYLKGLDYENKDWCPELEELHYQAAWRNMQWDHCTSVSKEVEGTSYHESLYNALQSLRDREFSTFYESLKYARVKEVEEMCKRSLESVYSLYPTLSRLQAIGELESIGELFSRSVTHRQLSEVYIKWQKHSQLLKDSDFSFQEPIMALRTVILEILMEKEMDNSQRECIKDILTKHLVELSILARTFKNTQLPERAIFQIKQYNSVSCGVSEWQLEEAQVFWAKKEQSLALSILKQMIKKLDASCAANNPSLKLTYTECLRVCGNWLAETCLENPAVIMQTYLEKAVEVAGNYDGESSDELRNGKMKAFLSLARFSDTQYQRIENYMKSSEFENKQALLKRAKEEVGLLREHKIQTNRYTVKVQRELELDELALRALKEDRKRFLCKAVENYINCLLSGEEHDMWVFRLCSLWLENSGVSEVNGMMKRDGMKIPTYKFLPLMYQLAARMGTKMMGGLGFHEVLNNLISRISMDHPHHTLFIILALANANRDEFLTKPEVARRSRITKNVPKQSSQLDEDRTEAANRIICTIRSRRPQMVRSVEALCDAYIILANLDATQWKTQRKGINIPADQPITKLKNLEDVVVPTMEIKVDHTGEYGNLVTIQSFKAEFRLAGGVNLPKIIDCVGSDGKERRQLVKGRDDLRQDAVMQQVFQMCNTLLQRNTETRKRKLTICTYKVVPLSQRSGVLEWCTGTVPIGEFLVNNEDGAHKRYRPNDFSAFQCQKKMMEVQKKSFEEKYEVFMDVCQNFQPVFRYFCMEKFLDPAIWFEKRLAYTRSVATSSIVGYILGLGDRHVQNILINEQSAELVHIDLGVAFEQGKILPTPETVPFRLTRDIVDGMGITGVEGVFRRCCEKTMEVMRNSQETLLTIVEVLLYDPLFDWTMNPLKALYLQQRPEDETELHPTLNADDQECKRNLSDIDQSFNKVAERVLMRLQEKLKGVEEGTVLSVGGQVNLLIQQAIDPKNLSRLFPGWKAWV

Compound: CNC(=O)c1ccccc1Oc1nc(Nc2cc(OC)c(OC)c(OC)c2)ncc1Br
- inhibition [1]: 1%
- fold change (FC) [2]: 0.08
- fold change (FC) [3]: 0.19
- inhibition [4]: 0%

Compound: CC(C)[C@H](NC(=O)c1cc(-c2cnn3cc(-c4ccc(OCCN5CCCCC5)cc4)cnc23)cs1)C(F)(F)F
- fold change (FC) [5]: 0.07

Compound: O=C(N[C@@H](C1CC1)C(F)(F)F)c1cc(-c2cnn3cc(-c4ccc(F)cc4)cnc23)cs1
- fold change (FC) [6]: 0
- inhibition [7]: 0%
- inhibition [8]: 5%
- fold change (FC) [9]: 0.1
- inhibition [10]: 0%
